Source: ChEMBL document CHEMBL1124902, “Hydroxyperfluoroazobenzenes: novel inhibitors of enzymes of androgen biosynthesis” (J Med Chem, 1990)

Experiments:
[1] = target: T1, Steroid 5-alpha-reductase (Rattus norvegicus, UniProt P24008+P31214); assay: Binding constant of Testosterone-5 alpha-reductase activity at pH 7.4; assay type: protein assay
T1 sequence (P24008 whole entry): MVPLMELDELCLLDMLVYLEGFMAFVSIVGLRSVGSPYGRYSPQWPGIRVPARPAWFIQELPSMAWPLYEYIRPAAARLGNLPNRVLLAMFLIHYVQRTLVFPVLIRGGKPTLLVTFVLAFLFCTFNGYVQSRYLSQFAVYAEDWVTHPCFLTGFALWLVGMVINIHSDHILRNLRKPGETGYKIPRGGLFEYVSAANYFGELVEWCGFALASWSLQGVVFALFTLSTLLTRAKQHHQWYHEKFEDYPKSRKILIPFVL
T1 sequence (P31214 whole entry): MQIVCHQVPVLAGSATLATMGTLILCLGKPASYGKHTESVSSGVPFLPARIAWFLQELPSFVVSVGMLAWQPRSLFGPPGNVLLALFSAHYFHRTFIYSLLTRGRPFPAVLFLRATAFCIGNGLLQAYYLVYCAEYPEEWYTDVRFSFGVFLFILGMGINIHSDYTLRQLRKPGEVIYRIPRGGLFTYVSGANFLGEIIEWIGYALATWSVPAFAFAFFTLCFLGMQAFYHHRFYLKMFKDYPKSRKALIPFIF

[2] = target: T2, Steroid 17-alpha-hydroxylase/17,20 lyase (Rattus norvegicus, UniProt P11715); assay: Percent inhibition of Steroid 17-alpha-hydroxylase/17,20 lyase from rat testes microsomes at 100 uM
T2 sequence (P11715 whole entry): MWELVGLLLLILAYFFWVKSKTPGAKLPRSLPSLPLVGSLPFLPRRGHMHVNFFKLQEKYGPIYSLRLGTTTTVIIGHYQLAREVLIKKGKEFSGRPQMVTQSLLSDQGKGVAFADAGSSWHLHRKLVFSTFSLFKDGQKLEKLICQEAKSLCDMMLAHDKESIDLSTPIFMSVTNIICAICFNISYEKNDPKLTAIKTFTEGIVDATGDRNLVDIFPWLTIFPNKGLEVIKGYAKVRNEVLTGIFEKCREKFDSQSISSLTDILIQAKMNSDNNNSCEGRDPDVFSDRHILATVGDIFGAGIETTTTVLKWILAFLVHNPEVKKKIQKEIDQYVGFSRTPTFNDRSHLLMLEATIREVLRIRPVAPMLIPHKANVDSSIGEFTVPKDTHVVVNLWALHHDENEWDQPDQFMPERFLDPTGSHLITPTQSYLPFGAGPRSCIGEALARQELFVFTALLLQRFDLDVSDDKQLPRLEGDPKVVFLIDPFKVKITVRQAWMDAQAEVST

[3] = target: T2, Steroid 17-alpha-hydroxylase/17,20 lyase; assay: Inhibition of 17-alpha-hydroxylase/17,20 lyase from rat testes microsomal preparation; assay type: microsomes, Testis
How it was run: (§1)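 Rat testis microsomes as enzyme source. The assay contained 1 μM [³H]progesterone, 250 μM NADPH, a glucose-6-phosphate/G6P dehydrogenase regenerating system, 1 mM MgCl₂, 0.1 mM EDTA and 0.1 mM DTT in 50 mM sodium phosphate at pH 7.4, with 5% ethanol vehicle. Incubation ran 10 min at 37 °C. Substrate, 17α-OH-progesterone and product were quantified, giving separate hydroxylase and lyase steps. Each point was run in triplicate at ≥3 concentrations, and IC50 was taken from a Dixon linear regression.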

[4] = target: T2, Steroid 17-alpha-hydroxylase/17,20 lyase; assay: Percent inhibition of Steroid 17-alpha-hydroxylase/17,20 lyase of rat testes microsomes at 100 uM
[5] = target: T1, Steroid 5-alpha-reductase; assay: Inhibition of Testosterone-5 alpha-reductase activity at pH 7.4 from rat; assay type: protein assay
How it was run: (§2)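 Crude nuclear fraction (ca. 1.5 mg) from adult Wistar rat ventral prostate, in 50 mM potassium phosphate. The substrate was 5 μM testosterone with 4-[¹⁴C]testosterone, plus 1 mM NADPH and 1 mM DTT. Incubation ran 30 min at 37 °C and was stopped with ethyl acetate/HgCl₂. [¹⁴C]DHT was measured by TLC radioscan. Inhibitors were added in 2% DMSO at 1, 2, 5, 10 and 20 μM, with assays in duplicate.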

[6] = target: T1, Steroid 5-alpha-reductase; assay: Inhibition of rat testosterone-5 alpha-reductase activity at pH 6.6 from rat; assay type: protein assay; how it was run: as §2
[7] = target: T2, Steroid 17-alpha-hydroxylase/17,20 lyase; assay: Inhibition of Steroid 17-alpha-hydroxylase/17,20 lyase from rat testes microsomal preparation; how it was run: as §1
[8] = target: T2, Steroid 17-alpha-hydroxylase/17,20 lyase; assay: Percent inhibition of 17-alpha-hydroxylase/17,20 lyase of rat testes microsomes at 100 uM
[9] = target: T1, Steroid 5-alpha-reductase; assay: Inhibition of Testosterone-5 alpha-reductase activity at pH 7.4 from rat; B = no inhibition at the highest concentration tested (20 uM); assay type: protein assay; how it was run: as §2
[10] = target: T1, Steroid 5-alpha-reductase; assay: Inhibition of Testosterone-5 alpha-reductase activity at pH 6.6 from rat; B = no inhibition at the highest concentration tested (20 uM); assay type: protein assay; how it was run: as §2

Compound | Ki [1] [µM] | inhibition at 100 µM [2] [%] | IC50 [3] [µM] | inhibition at 100 µM [4] [%] | IC50 [5] [µM] | IC50 [6] [µM] | IC50 [7] [µM] | inhibition at 100 µM [8] [%] | IC50 [9] | IC50 [10]
Fc1c(F)c(F)c2c(c1F)N=Nc1c(F)c(F)c(F)c(F)c1O2 |  | 88 | 50 |  |  |  | 15 | 67 |  | 
Oc1ccc(/N=N/c2ccccc2)cc1 |  | 0 |  |  |  |  |  | 6 | No inhibition | 
c1ccc(/N=N/c2ccccc2)cc1 [AZOBENZENE] |  | 0 |  |  |  |  |  | 0 | No inhibition | 
CC(=O)N1CCN(c2ccc(OCC3COC(Cn4ccnc4)(c4ccc(Cl)cc4Cl)O3)cc2)CC1 (stereo unspecified) [KETOCONAZOLE] |  | 48 | 6 |  |  |  | 11 | 62 |  | 
CC(=O)[C@H]1CC[C@H]2[C@@H]3CCC4=CC(=O)CC[C@]4(C)[C@H]3CC[C@]12C [PROGESTERONE] |  |  |  |  | 2.6 | 1.6 |  |  |  | 

Further lines, results first:

Ki [1] [µM] | inhibition at 100 µM [2] [%] | IC50 [3] [µM] | inhibition at 100 µM [4] [%] | IC50 [5] [µM] | IC50 [6] [µM] | IC50 [7] [µM] | inhibition at 100 µM [8] [%] | IC50 [9] | IC50 [10] | Compound
10 | 71 | 30 | 76 | 14 | 2 | 33 |  |  |  | Oc1c(F)c(F)c(/N=N/c2c(F)c(F)c(F)c(F)c2F)c(F)c1F
4 | 14 |  |  | 5 | 0.79 |  | 15 |  |  | Oc1c(F)c(F)c(/N=N/c2c(F)c(F)c(O)c(F)c2F)c(F)c1F
 | 83 | 63 |  |  |  | 16 | 62 |  | No inhibition | Oc1c(F)c(F)c(F)c(F)c1/N=N/c1c(F)c(F)c(F)c(F)c1F
 | 0 |  |  |  |  |  | 4 | No inhibition |  | Fc1c(F)c(F)c(/N=N/c2c(F)c(F)c(F)c(F)c2F)c(F)c1F
